Test results taken from ChEMBL document CHEMBL1144306, “1-Hydroxyalkyl-3-phenylthioureas as novel HDL-elevating agents” (2005).

Assays:
Type in all cases: functional
[1] = test system: Rattus norvegicus; assay: Effect on level of high density lipoprotein cholesterol (relative to untreated control) in cholesterol fed-male rats at 74 mg/kg/day
Outline: (§1)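 Male Sprague–Dawley rats (groups of six) fed a cholic acid- and cholesterol-supplemented diet; compound mixed into the diet, given ad libitum for eight days. Lipoproteins were separated by ultracentrifugation, and cholesterol was measured by an enzymatic colorimetric method. Results are % change versus untreated controls, with significance at p < 0.05.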

[2] = test system: Rattus norvegicus; assay: Effect on change in body weight gain (relative to untreated control) in cholesterol fed-male rats at 74 mg/kg/day
Outline: (§2)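 Male Sprague–Dawley rats, six per group, on a cholic acid- and cholesterol-supplemented diet. Compounds were mixed into the diet and given ad libitum for eight days. Change in body weight gain is expressed as a percentage of untreated controls. Significance was set at p < 0.05 versus untreated controls.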

[3] = test system: Rattus norvegicus; assay: Effect on level of total cholesterol (relative to untreated control) in cholesterol fed-male rats at 74 mg/kg/day; outline: as §1
[4] = test system: Rattus norvegicus; assay: Effect on level of triglyceride in (relative to untreated control) in cholesterol fed-male rats at 74 mg/kg/day
Outline: (§3)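 Serum triglycerides were measured in groups of six male Sprague–Dawley rats on a cholic acid/cholesterol-supplemented diet. Compound was dosed in the diet, ad libitum, for eight days. Results are % change relative to untreated controls, with significance at p < 0.05.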

[5] = test system: Rattus norvegicus; assay: Effect on level of apolipoprotein (Apo) AI (relative to untreated control) in cholesterol fed-male rats at 74 mg/kg/day
Outline: (§4)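 Six male Sprague–Dawley rats per group, fed a cholic acid/cholesterol-supplemented diet, received compound in the diet ad libitum for eight days. Serum Apo A–I was measured by SDS-PAGE or by rat competition ELISA and reported as % change versus untreated controls (p < 0.05). Gemfibrozil was the internal positive control in each study.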

[6] = test system: Rattus norvegicus; assay: Effect on level of high density lipoprotein cholesterol (relative to untreated control) in cholesterol fed-male rats at 67 mg/kg/day; outline: as §1
[7] = test system: Rattus norvegicus; assay: Effect on level of total cholesterol (relative to untreated control) in cholesterol fed-male rats at 67 mg/kg/day; outline: as §1
[8] = test system: Rattus norvegicus; assay: Effect on change in body weight gain (relative to untreated control) in cholesterol fed-male rats at 67 mg/kg/day; outline: as §2
[9] = test system: Rattus norvegicus; assay: Effect on level of triglyceride in (relative to untreated control) in cholesterol fed-male rats at 67 mg/kg/day; outline: as §3
[10] = test system: Rattus norvegicus; assay: Effect on level of apolipoprotein (Apo) AI (relative to untreated control) in cholesterol fed-male rats at 67 mg/kg/day; outline: as §4
[11] = test system: Rattus norvegicus; assay: Effect on level of high density lipoprotein cholesterol (relative to untreated control) in cholesterol fed-male rats at 80 mg/kg/day; outline: as §1
[12] = test system: Rattus norvegicus; assay: Effect on level of total cholesterol (relative to untreated control) in cholesterol fed-male rats at 80 mg/kg/day; outline: as §1
[13] = test system: Rattus norvegicus; assay: Effect on change in body weight gain (relative to untreated control) in cholesterol fed-male rats at 80 mg/kg/day; outline: as §2
[14] = test system: Rattus norvegicus; assay: Effect on level of apolipoprotein (Apo) AI (relative to untreated control) in cholesterol fed-male rats at 80 mg/kg/day; outline: as §4
[15] = test system: Rattus norvegicus; assay: Effect on level of triglyceride in (relative to untreated control) in cholesterol fed-male rats at 80 mg/kg/day
Outline: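 Compound given in diet ad libitum for eight days to groups of six male Sprague–Dawley rats on a cholic acid and cholesterol-supplemented diet. Serum triglycerides expressed as % change relative to untreated controls, with significance at p < 0.05. Gemfibrozil served as internal positive control within each study.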

[16] = test system: Rattus norvegicus; assay: Effect on level of high density lipoprotein cholesterol (relative to untreated control) in cholesterol fed-male rats at 51 mg/kg/day
Outline: (§5)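 Cholic acid/cholesterol-fed male Sprague–Dawley rats (n = 6 per group) were dosed via diet ad libitum for eight days. Lipoproteins were separated by ultracentrifugation and HDL cholesterol was quantified by an enzymatic colorimetric method. Values are % change relative to untreated controls, with significance at p < 0.05. Gemfibrozil was the internal positive control.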

[17] = test system: Rattus norvegicus; assay: Effect on change in body weight gain (relative to untreated control) in cholesterol fed-male rats at 51 mg/kg/day; outline: as §2
[18] = test system: Rattus norvegicus; assay: Effect on level of total cholesterol (relative to untreated control) in cholesterol fed-male rats at 51 mg/kg/day; outline: as §1
[19] = test system: Rattus norvegicus; assay: Effect on level of triglyceride in (relative to untreated control) in cholesterol fed-male rats at 51 mg/kg/day; outline: as §3
[20] = test system: Rattus norvegicus; assay: Effect on level of apolipoprotein (Apo) AI (relative to untreated control) in cholesterol fed-male rats at 51 mg/kg/day; outline: as §4
[21] = test system: Rattus norvegicus; assay: Effect on level of high density lipoprotein cholesterol (relative to untreated control) in cholesterol fed-male rats at 60 mg/kg/day; outline: as §5
[22] = test system: Rattus norvegicus; assay: Effect on change in body weight gain (relative to untreated control) in cholesterol fed-male rats at 60 mg/kg/day; outline: as §2
[23] = test system: Rattus norvegicus; assay: Effect on level of triglyceride in (relative to untreated control) in cholesterol fed-male rats at 60 mg/kg/day; outline: as §3
[24] = test system: Rattus norvegicus; assay: Effect on level of apolipoprotein (Apo) AI (relative to untreated control) in cholesterol fed-male rats at 60 mg/kg/day; outline: as §4
[25] = test system: Rattus norvegicus; assay: Effect on level of total cholesterol (relative to untreated control) in cholesterol fed-male rats at 60 mg/kg/day; outline: as §1
[26] = test system: Rattus norvegicus; assay: Effect on level of high density lipoprotein cholesterol (relative to untreated control) in cholesterol fed-male rats at 68 mg/kg/day; outline: as §1
[27] = test system: Rattus norvegicus; assay: Effect on level of total cholesterol (relative to untreated control) in cholesterol fed-male rats at 68 mg/kg/day; outline: as §1
[28] = test system: Rattus norvegicus; assay: Effect on change in body weight gain (relative to untreated control) in cholesterol fed-male rats at 68 mg/kg/day; outline: as §2
[29] = test system: Rattus norvegicus; assay: Effect on level of triglyceride in (relative to untreated control) in cholesterol fed-male rats at 68 mg/kg/day; outline: as §3
[30] = test system: Rattus norvegicus; assay: Effect on level of apolipoprotein (Apo) AI (relative to untreated control) in cholesterol fed-male rats at 68 mg/kg/day; outline: as §4
[31] = test system: Rattus norvegicus; assay: Effect on level of high density lipoprotein cholesterol (relative to untreated control) in cholesterol fed-male rats at 42 mg/kg/day; outline: as §5
[32] = test system: Rattus norvegicus; assay: Effect on change in body weight gain (relative to untreated control) in cholesterol fed-male rats at 42 mg/kg/day; outline: as §2
[33] = test system: Rattus norvegicus; assay: Effect on level of total cholesterol (relative to untreated control) in cholesterol fed-male rats at 42 mg/kg/day; outline: as §1
[34] = test system: Rattus norvegicus; assay: Effect on level of triglyceride in (relative to untreated control) in cholesterol fed-male rats at 42 mg/kg/day; outline: as §3
[35] = test system: Rattus norvegicus; assay: Effect on level of apolipoprotein (Apo) AI (relative to untreated control) in cholesterol fed-male rats at 42 mg/kg/day; outline: as §4
[36] = test system: Rattus norvegicus; assay: Effect on level of apolipoprotein (Apo) AI (relative to untreated control) in cholesterol fed-male rats at 36 mg/kg/day; outline: as §4
[37] = test system: Rattus norvegicus; assay: Effect on level of high density lipoprotein cholesterol (relative to untreated control) in cholesterol fed-male rats at 36 mg/kg/day; outline: as §5
[38] = test system: Rattus norvegicus; assay: Effect on change in body weight gain (relative to untreated control) in cholesterol fed-male rats at 36 mg/kg/day; outline: as §2
[39] = test system: Rattus norvegicus; assay: Effect on level of total cholesterol (relative to untreated control) in cholesterol fed-male rats at 36 mg/kg/day; outline: as §1
[40] = test system: Rattus norvegicus; assay: Effect on level of triglyceride in (relative to untreated control) in cholesterol fed-male rats at 36 mg/kg/day; outline: as §3

Cc1ccc(Cl)cc1/N=C(\S)NCCCO
Activity [1]: 82%
Activity [2]: -63%
Activity [3]: 3%
Activity [4]: -80%
Activity [5]: 24%

Cc1c(Cl)cccc1/N=C(\S)NCCO
Activity [6]: 63%
Activity [7]: 10%
Activity [8]: -56%
Activity [9]: -16%
Activity [10]: 27%

COc1ccc(Cl)cc1/N=C(\S)NCCO
Activity [11]: 106%
Activity [12]: 66%
Activity [13]: -38%
Activity [14]: 30%
Activity [15]: -27%

Cc1ccccc1/N=C(\S)NCCO
Activity [16]: 3%
Activity [17]: -138%
Activity [18]: 66%
Activity [19]: -51%
Activity [20]: -18%

Cc1ccc(N/C(S)=N/CCO)cc1Cl
Activity [1]: 72%
Activity [2]: -77%
Activity [3]: 15%
Activity [4]: -15%
Activity [5]: -5%

Cc1ccc(Cl)cc1/N=C(\S)NC(C)(C)CO
Activity [11]: 58%
Activity [12]: -13%
Activity [13]: -23%
Activity [14]: 23%
Activity [15]: -15%

OCC/N=C(\S)Nc1cc(Cl)cc(Cl)c1
Activity [21]: 50%
Activity [22]: -90%
Activity [23]: -35%
Activity [24]: 48%
Activity [25]: 9%

Cc1ccc(Cl)cc1N/C(S)=N/C[C@H](C)O
Activity [26]: 33%
Activity [27]: 30%
Activity [28]: -68%
Activity [29]: -75%
Activity [30]: 8%

Cc1cc(Cl)ccc1/N=C(\S)NCCO
Activity [31]: 53%
Activity [32]: -229%
Activity [33]: 17%
Activity [34]: -8%
Activity [35]: 18%

COCC/N=C(\S)Nc1cc(Cl)ccc1C
Activity [36]: 33%
Activity [37]: 30%
Activity [38]: -3%
Activity [39]: 20%
Activity [40]: -47%
